HUVEC inhibit: inhibitors of human endothelial cell proliferation; viability, % at 10 µM (by protocol); hit rate 1.1% among 86,000; HUVEC proliferation, CellTiter-Glo luminescence, 72 h; hits give low values; AID 648;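 active = viability at or below 30%; inactive = viability above 30%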;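 also: 100% = median luminescence of DMSO-only cell control wells on each plate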
Fibroblast inh: blocks proliferation of human lung fibroblasts; hit rate 1.1% among 85,000; viability, % at 10 µM; LL 47 human lung fibroblast viability, ATP luminescence; hits give low values;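 active = viability at or below 50% in the single dose screen; inactive = viability above 50%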;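 also: compound exposure lasted 72 h before the ATP readout; 100% = median luminescence of untreated cell-only wells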
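material = human LL 47 lung fibroblast cells | dosing = compounds added from tenfold dosing solution, 0.1% DMSO final | timing = overnight cell rest, 72 h compound treatment at 37 °C | measured by = CellTiter-Glo luminescence measuring cellular ATP | evaluation = % viability versus median cells-only luminescence | control set = cell-only wells, no compound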
bCat KO growth: beta-catenin-lacking colon tumor cell growth suppression | HCT116 beta-catenin knockout viability, CellTiter-Glo, 60 h; hits give low values | viability, % at 10 µM | hit rate 1.5% among 140,000 | AID 818;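 active = viability at or under a set limit, the compound median less 4 SD, cut at about 6% in these data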;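 also: 0% = Hyamine 1622 control at 20 µM and 100% = untreated cell control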
PTK2B oligo ant: antagonists of human Pyk2 oligomerization; Q14289; Q293 cells, Pyk2 FERM NanoBiT luminescence; hits give low values; z-score (the deposit names both 25 µM and 10 µM); hit rate 0.83% among 99,000;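 active = Z-score of -3 or lower, scaled per plate to the spread of control and sample wells; inactive = z-score above -3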;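 also: negative z-score means lost luminescence so less FERM oligomerization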
Target sequence (Q14289 whole entry, looked up): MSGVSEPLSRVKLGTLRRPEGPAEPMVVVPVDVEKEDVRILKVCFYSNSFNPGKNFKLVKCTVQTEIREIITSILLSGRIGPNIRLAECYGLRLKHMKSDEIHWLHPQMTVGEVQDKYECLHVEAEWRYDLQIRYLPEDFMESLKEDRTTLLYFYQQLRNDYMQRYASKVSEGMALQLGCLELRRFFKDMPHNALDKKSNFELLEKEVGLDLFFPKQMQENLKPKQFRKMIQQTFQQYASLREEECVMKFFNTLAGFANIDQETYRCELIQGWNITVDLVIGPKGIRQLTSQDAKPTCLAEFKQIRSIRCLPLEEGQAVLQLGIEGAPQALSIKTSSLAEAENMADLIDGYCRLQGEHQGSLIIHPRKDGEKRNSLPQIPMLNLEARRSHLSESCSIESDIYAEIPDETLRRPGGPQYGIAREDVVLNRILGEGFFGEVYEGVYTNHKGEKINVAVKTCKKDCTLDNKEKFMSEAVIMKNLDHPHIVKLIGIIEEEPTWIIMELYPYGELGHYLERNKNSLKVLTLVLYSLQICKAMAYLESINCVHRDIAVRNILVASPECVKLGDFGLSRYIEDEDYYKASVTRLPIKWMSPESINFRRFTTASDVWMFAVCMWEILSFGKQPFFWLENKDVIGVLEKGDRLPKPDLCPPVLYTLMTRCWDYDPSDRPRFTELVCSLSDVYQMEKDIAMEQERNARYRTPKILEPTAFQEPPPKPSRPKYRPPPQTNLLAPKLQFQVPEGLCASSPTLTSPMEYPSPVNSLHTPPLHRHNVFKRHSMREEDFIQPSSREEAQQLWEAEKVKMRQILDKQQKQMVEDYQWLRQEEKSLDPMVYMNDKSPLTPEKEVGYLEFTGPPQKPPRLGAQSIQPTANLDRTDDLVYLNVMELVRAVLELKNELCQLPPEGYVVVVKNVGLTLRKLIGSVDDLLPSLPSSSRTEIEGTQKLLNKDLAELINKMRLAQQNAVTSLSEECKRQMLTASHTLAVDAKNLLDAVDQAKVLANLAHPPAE
H69AR growth 86K: blocks growth of human H69AR lung tumor cells | AID 598 | viability, % at 10 µM | hit rate 6% among 85,000 | H69AR lung tumor viability, ATP luminescence, 72 h; hits give low values;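 active = viability at or below 40%; inactive = viability above 40%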;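 also: multidrug resistant small cell line overexpressing MRP-1 efflux transporter; 100% = mean luminescence of untreated control wells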
PTEN del growth: suppresses growth of cells with PTEN deletion; hit rate 1.2% among 140,000; viability, % at 10 µM; AID 827; HCT116 PTEN-null viability, CellTiter-Glo, 60 h; hits give low values;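 active = viability at or below a set limit, 4 SD under the median of all tested compounds, cut at about 3.7% in these data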;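 also: PTEN knockout HCT116 line with beta catenin targeted HCT116 as companion control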
The depositor's hits bear a star; / = not tested or not shown. Only a selection was taken, and hits are over-represented in it overall.

SMILES	HUVEC inhibit	Fibroblast inh	bCat KO growth	PTK2B oligo ant	H69AR growth 86K	PTEN del growth
CC(=O)Nc1ccc(C(=O)N(C)C(C(=O)Nc2ccccc2)c2ccccn2)cc1 (stereo not given)	/	/	94.5	/	/	99.7
COc1cc(/C=N/NC(=O)CC23CC4CC(CC(C4)C2)C3)cc(Br)c1OCC(=O)N(C)C	/	/	65.9	/	/	62.4
CCOc1ccc(C2Nc3ccc4ccccc4c3-c3c2c(=O)oc2ccccc32)cc1 (stereo not given)	/	/	2.7*	-1.52	/	4.5
Cc1ccc(Cn2c(=N)n(CC(=O)c3ccc([N+](=O)[O-])cc3)c3ccccc32)cc1	/	/	0.9*	-0.64	/	0.9*
Cc1cc(Cl)ccc1NC(=S)NCC(C)C	/	/	98.1	/	/	89.0
O=C(c1ccccc1OCc1ccccc1Br)N1CCN(c2ncccn2)CC1	72.6	74.1	50.9	-0.85	28.3*	40.0
COCCOc1cc(-n2ccnc2SC)c(Cl)cc1Cl	/	/	75.5	1.98	/	82.1
O=C(Nc1ccc(Nc2ccccc2)cc1)c1ccc(Br)o1	77.7	97.2	100.6	-0.65	96.0	101.5
COC(=O)c1cc2sccc2n1CC(=O)Nc1ccc(OC)c(OC)c1OC	88.9	99.4	101.7	-0.72	94.2	101.9
Cc1ccc(S/C=C\C(=O)c2ccccc2)cc1	28.6*	70.5	12.8	-0.37	1.2*	71.2
N#CC1=C(N)C(C#N)(C#N)[C@H](c2c(F)cccc2F)[C@H]2CC3(CC=C12)OCCO3	47.8	59.4	43.3	-1.82	3.0*	37.0
C=CCN(C(=O)c1ccccc1)c1ccc(OC)cc1	81.8	87.7	41.6	-0.63	23.5*	32.6
CC(=O)NC(Cc1ccccc1)C(=O)OCC(=O)c1ccc(F)cc1 (stereo not given)	/	/	88.7	/	/	92.7
Cc1ccc(C2Oc3ccccc3C3=C2C(c2cccs2)n2ncnc2N3)cc1 (stereo not given)	66.0	44.2*	26.1	-1.99	18.2*	23.1
COc1ccc(C2NC(=O)NC3=C2CCc2ccccc23)cc1 (stereo not given)	80.3	83.5	37.4	-0.34	24.1*	25.2
S=C(Nc1ccccc1)Nc1nc2ccccc2n1CCOc1ccc(Cl)cc1	/	/	1.1*	/	/	0.9*
CO/N=C/C(=N\Nc1ccc(C)cc1)C(=O)c1ccc(OC)cc1	53.6	54.9	28.2	-1.15	22.1*	32.4
O=C(/C=C/c1cccc(C(F)(F)F)c1)Nc1cccc(C(F)(F)F)c1	/	/	3.8*	-1.06	/	2.3*
CC(C)C(=O)Nc1ccc(C(=O)NCc2cccnc2)cc1	102.5	100.3	98.9	-0.69	36.5*	98.5
Cc1ccc(NC(=O)CN(C)C(=O)c2ccc(C(F)(F)F)cc2)cc1	/	/	98.8	/	/	93.4
O=C1O/C(=C\c2ccccc2)c2ccccc21	/	/	94.6	/	/	97.2
O=C(c1ccco1)N1CCN(C(c2cccs2)c2nnnn2C2CCCCC2)CC1 (stereo not given)	96.0	96.7	69.4	-0.89	85.8	72.0
CC1(C(=O)N(CC(=O)NC2CCCC2)Cc2ccco2)CC(=O)N=C2C=CC=CN21 (stereo not given)	102.5	97.5	78.7	-0.1	102.2	94.6
Cn1c(=O)c2c(SCC(=O)N3CCOCC3)nc(CC(C)(C)C)nc2n(C)c1=O	45.4	35.5*	49.0	/	24.1*	61.0
Nc1ccc2nc(SCC(=O)Nc3ccc(N4CCOCC4)c(Cl)c3)sc2c1	/	/	32.2	/	/	38.3
SMILES	HUVEC inhibit	Fibroblast inh	bCat KO growth	PTK2B oligo ant	H69AR growth 86K	PTEN del growth
COCCNC(=O)c1ccccc1NC(=O)c1ccc(Cl)c(S(=O)(=O)Nc2ccc(C)cc2C)c1	/	/	87.2	-3.24*	/	91.5
CCCOc1ccc(OCCN2CCCC(C)C2)cc1 (stereo not given)	/	/	98.3	/	/	90.7
Cc1cccn2c(=O)c(C=NCc3ccco3)c(Nc3ccc(Cl)cc3)nc12	69.9	71.9	/	/	23.0*	/
CN1CC=C2C(C#N)=C(N)C(C#N)(C#N)C(c3cccc(Cl)c3Cl)C2C1 (stereo not given)	70.8	78.5	84.4	-0.17	15.2*	88.7
CC(C)(C)c1cc(NCCCn2ccnc2)n2ncc(-c3ccc(Cl)cc3)c2n1	8.7*	44.7*	19.6	1.22	5.2*	24.5
COc1ccc(Cl)cc1-c1nc(-c2ccc(NC(=O)c3cccs3)cc2)no1	/	/	3.3*	/	/	2.5*
Fc1ccc(-c2cc(C(F)(F)F)nc(NCc3cccs3)n2)cc1	/	/	71.6	/	/	75.7
N=C1C(c2nc(-c3ccc(Cl)cc3)cs2)=C(O)CN1CCCN1CCOCC1	10.0*	106.6	55.8	0.83	62.4	60.4
CCc1cc2c(=O)n(Cc3ccco3)c(SCC(=O)N3CCCc4ccccc43)nc2s1	90.0	89.3	61.0	-0.24	101.9	59.9
CCOC(=O)N1CCC(NC(=O)c2ccc3c(c2)N(Cc2ccccc2)CCS3)CC1	83.7	87.9	55.4	/	45.1	68.5
CCn1cc(C(=O)O)c(=O)c2cc(F)c(N3CCN(C(=O)Nc4ccccc4)CC3)cc21	86.3	94.2	62.4	-1.38	50.4	45.3
CCc1nnc(NC(=O)CCC(=O)N2CCN(C3c4ccccc4-c4ccccc43)CC2)s1	/	/	96.3	/	/	95.8
N#Cc1c(-c2ccc(Br)cc2)cc(-c2cccnc2)nc1N	/	/	103.6	/	/	90.6
CSc1ccc(/C=C/c2cc(=O)c3ccccc3[nH]2)cc1	/	/	77.0	/	/	63.2
Nc1nc(CN2CCCCCC2)nc(Nc2ccccc2)n1	111.6	106.4	64.0	0.46	76.7	62.9
CCN(CC)S(=O)(=O)c1ccc(N2C(=O)CC2(/C=C/c2ccccc2)C(=O)NC2CCCC2)cc1 (stereo not given)	/	/	80.8	/	/	72.6
COc1ccc(CN(CC2CCCO2)C(=O)CN2C(=O)C(C)Oc3ccc(C)cc32)cc1OC (stereo not given)	71.5	102.5	75.5	1.03	39.9*	74.0
COc1ccc(S(=O)(=O)N2c3cc(Cl)ccc3Oc3nc4ccccc4nc32)cc1	47.8	56.3	12.6	-0.77	29.0*	13.0
O=C(c1ccco1)N1CCC(c2ccccc2)C1 (stereo not given)	91.5	95.5	98.4	-0.33	86.8	100.5
O=C(NCc1ccco1)c1cccc(NS(=O)(=O)c2ccccc2F)c1	/	/	96.9	/	/	95.4
Cc1[nH]nc2c1C(CCc1ccccc1)C(C#N)=C(N)O2 (stereo not given)	94.3	95.9	99.5	-0.78	/	93.7
COc1ccc2nc(NC(=O)C3CCN(S(=O)(=O)c4cccc5nsnc45)CC3)sc2c1	60.0	83.9	12.1	-3.41*	57.4	12.8
CSc1nc(N2CCN(CCO)CC2)c2sc3nc(-c4ccco4)c4c(c3c2n1)CCC4	77.0	98.4	/	/	0.8*	/
COc1cccc(C2CC(c3c(-c4ccccc4)c4cc(Cl)ccc4[nH]c3=O)=NN2S(C)(=O)=O)c1OC (stereo not given)	55.8	90.8	54.5	-1.02	21.9*	36.9
CCCn1c(CCC(=O)Nc2ccccc2Cc2ccccc2)nc2cc(S(=O)(=O)N3CCOCC3)ccc21	107.2	90.2	62.7	0.52	39.2*	69.5
c1ccc(-c2noc(-c3ccc4c(c3)OCO4)n2)nc1	29.3*	104.0	10.8	-0.45	23.3*	12.3
